The source made the active and inactive calls. The rule behind the calls is not given here.
Key:
Assay type in all cases: cell-based
[1] = target: Small conductance calcium-activated potassium channel protein 2 (Rattus norvegicus, UniProt P70604); test: Potentiation of rat KCa2.2a expressed in HEK293 cells at -90 mV holding potential measured at 1 to 2 days by patch clamp electrophysiology
Outline: (§1)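 Inside-out patches from HEK293 cells transfected (calcium-phosphate) with channel cDNA plus CaM and GFP (7:4:2). Bath (mM): 140 KCl, 10 Hepes pH 7.2, 1 EGTA, 0.1 dibromo-BAPTA, 1 HEDTA, with Ca2+ added to set free Ca2+, verified against a fluorescence standard curve. Currents taken at –90 mV and normalized to the maximal-compound response. EC50 and Hill coefficient came from a concentration–response fit. Efficacy was the maximal-compound current relative to the current at 10 µM Ca2+.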

[2] = target: Small conductance calcium-activated potassium channel protein 2 (Rattus norvegicus) (UniProt P70604); test: Potentiation of rat KCa2.2a expressed in HEK293 cells at 0.01 to 100 uM with -90 mV holding potential measured at 1 to 2 days by patch clamp electrophysiology relative to calcium; conditions: filed as positive allosteric modulator, dose 0.01-100 µM, time 1-2 day; outline: as §1
Sequence of Small conductance calcium-activated potassium channel protein 2 (Rattus norvegicus) (P70604 whole entry): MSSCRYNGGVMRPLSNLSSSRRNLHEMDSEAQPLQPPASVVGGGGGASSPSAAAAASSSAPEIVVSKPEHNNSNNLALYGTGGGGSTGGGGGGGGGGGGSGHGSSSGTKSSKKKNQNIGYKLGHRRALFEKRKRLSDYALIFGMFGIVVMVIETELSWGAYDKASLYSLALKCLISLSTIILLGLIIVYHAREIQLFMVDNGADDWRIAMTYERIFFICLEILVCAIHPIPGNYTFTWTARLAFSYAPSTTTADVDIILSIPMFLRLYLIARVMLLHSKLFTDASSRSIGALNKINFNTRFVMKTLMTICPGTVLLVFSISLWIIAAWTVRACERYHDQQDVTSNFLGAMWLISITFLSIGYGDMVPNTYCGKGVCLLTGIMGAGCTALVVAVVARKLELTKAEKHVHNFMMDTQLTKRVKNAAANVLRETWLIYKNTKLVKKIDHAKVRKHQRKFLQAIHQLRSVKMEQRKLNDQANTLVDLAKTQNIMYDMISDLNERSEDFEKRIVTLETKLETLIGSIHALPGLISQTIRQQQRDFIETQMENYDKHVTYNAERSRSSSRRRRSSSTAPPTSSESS

[3] = target: Small conductance calcium-activated potassium channel protein 1 (Homo sapiens) (UniProt Q92952); test: Potentiation of human KCa2.1 expressed in HEK293 cells at 0.01 to 100 uM with -90 mV holding potential measured at 1 to 2 days by patch clamp electrophysiology relative to calcium; conditions: dose 0.01-100 µM, time 1-2 day; outline: as §1
Sequence of Small conductance calcium-activated potassium channel protein 1 (Homo sapiens) (Q92952 whole entry): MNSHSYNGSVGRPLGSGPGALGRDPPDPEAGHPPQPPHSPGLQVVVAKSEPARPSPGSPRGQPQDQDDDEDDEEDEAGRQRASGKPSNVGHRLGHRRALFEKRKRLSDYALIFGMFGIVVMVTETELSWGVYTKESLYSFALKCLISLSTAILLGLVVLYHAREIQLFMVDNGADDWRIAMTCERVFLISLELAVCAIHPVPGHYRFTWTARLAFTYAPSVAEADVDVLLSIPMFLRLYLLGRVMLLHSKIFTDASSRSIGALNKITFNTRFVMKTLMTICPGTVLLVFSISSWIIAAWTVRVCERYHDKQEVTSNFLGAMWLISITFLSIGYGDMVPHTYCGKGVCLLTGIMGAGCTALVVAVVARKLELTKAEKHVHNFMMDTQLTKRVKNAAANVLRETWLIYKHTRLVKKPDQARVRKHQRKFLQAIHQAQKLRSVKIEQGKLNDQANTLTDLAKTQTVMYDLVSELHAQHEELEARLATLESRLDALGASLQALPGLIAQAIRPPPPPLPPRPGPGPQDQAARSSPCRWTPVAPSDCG

[4] = target: Calcium-activated potassium channel subunit alpha-1 (Homo sapiens) (UniProt Q12791); test: Potentiation of human KCa1.1 expressed in HEK293 cells at 100 uM with -90 mV holding potential measured at 1 to 2 days by patch clamp electrophysiology; conditions: time 1-2 day
Sequence of Calcium-activated potassium channel subunit alpha-1 (Homo sapiens) (Q12791 whole entry): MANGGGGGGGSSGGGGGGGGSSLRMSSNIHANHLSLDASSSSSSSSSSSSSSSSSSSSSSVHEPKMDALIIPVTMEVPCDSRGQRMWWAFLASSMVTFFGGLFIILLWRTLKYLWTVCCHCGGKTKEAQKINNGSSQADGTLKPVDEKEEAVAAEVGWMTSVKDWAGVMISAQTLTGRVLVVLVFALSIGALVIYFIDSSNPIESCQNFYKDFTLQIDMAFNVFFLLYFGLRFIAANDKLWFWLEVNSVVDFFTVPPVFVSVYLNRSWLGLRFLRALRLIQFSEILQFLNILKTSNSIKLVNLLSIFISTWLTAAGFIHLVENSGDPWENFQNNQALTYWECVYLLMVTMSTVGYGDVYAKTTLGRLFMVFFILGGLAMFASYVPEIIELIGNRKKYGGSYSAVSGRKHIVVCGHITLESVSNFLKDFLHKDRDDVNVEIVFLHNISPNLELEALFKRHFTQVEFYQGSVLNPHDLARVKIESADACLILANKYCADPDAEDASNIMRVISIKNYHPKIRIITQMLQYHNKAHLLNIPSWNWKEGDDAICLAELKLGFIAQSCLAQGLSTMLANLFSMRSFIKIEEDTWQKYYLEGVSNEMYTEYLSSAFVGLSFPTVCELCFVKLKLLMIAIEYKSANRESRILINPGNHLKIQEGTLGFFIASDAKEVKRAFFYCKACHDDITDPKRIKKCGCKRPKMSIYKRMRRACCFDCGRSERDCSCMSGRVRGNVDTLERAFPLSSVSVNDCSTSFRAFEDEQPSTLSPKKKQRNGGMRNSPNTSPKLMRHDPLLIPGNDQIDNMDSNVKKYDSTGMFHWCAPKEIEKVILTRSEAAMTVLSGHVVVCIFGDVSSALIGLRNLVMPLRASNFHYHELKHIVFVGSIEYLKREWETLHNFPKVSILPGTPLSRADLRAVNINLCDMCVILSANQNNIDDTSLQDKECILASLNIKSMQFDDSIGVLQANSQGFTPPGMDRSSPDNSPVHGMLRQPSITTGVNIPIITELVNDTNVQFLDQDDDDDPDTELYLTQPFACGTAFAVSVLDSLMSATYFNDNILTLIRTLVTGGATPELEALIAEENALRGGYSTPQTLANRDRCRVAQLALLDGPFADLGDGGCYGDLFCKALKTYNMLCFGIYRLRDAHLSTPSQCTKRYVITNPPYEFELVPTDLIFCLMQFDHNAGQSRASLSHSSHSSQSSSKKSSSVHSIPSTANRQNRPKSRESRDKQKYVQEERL

N1E-115 = test: Inhibition of mouse Nav1.2 expressed in mouse N1E-115 cells at 100 uM with -90 mV holding potential measured by patch clamp electrophysiology
[5] = target: Intermediate conductance calcium-activated potassium channel protein 4 (Homo sapiens) (UniProt O15554); test: Potentiation of human KCa3.1 expressed in HEK293 cells at 0.01 to 100 uM with -90 mV holding potential measured at 1 to 2 days by patch clamp electrophysiology relative to calcium; conditions: dose 0.01-100 µM, time 1-2 day; outline: as §1
Sequence of Intermediate conductance calcium-activated potassium channel protein 4 (Homo sapiens) (O15554 whole entry): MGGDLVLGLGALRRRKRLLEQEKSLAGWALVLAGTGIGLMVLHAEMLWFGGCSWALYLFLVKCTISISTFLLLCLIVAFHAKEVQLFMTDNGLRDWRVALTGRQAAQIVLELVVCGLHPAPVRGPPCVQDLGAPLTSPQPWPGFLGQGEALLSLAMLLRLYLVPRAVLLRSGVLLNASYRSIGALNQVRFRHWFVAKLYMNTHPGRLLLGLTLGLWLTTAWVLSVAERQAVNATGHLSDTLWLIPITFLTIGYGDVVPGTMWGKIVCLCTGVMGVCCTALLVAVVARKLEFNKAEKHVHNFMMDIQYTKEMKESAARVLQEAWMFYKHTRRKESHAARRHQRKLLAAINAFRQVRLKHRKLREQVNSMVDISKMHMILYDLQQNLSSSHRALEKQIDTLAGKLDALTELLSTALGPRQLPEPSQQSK

[6] = target: T1, Small conductance calcium-activated potassium channel protein 3 (Homo sapiens, UniProt Q9UGI6); test: Potentiation of human KCa2.3 expressed in HEK293 cells at -90 mV holding potential measured at 1 to 2 days by patch clamp electrophysiology; outline: as §1
T1 sequence (Q9UGI6 whole entry): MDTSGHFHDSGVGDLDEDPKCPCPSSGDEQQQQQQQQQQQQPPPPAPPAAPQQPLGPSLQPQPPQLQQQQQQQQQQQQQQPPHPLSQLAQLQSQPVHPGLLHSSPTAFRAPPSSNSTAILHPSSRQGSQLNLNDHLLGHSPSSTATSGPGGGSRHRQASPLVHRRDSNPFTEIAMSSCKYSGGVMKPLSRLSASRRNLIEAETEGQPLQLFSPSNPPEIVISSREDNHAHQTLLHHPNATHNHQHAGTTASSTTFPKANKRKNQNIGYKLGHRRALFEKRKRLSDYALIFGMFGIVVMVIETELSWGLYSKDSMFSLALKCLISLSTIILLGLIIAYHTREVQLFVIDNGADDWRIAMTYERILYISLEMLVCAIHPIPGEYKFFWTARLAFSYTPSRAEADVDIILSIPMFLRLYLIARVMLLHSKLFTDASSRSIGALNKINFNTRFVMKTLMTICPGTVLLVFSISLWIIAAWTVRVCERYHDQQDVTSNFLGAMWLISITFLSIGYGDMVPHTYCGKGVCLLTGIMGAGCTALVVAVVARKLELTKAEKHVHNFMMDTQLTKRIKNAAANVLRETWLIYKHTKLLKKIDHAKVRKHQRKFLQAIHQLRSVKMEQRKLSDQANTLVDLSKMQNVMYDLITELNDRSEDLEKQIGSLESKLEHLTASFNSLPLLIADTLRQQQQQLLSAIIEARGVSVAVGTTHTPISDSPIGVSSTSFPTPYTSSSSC

[7] = target: T1, Small conductance calcium-activated potassium channel protein 3; test: Potentiation of human KCa2.3 expressed in HEK293 cells at -90 mV holding potential measured at 1 to 2 days by patch clamp electrophysiology relative to calcium; outline: as §1

Sequence of Small conductance calcium-activated potassium channel protein 2 (P70604 whole entry): as the sequence (P70604 whole entry) above

Row | SMILES | EC50 [1] | also measured
1 | Cc1cc(N[C@@H](Cc2ccc(O)cc2)C(=O)O)nc(-n2nc(C)cc2C)n1 | > 100 µM | 
2 | Cc1cc(Nc2cc(C(=O)O)ccc2F)nc(-n2nc(C)cc2C)n1 | > 30 µM | 
3 | Cc1cc(N[C@H]2CC[C@@H]([N+](=O)[O-])CC2)nc(-n2nc(C)cc2C)n1 | > 100 µM | 
4 | Cc1cc(N[C@H]2CC[C@@H](CO)CC2)nc(-n2nc(C)cc2C)n1 | > 100 µM | 
5 | Cc1cc(NC2CCCCC2)nc(-n2nc(C)cc2C)n1 | 7.48 µM | Emax [2]: 85.6%
6 | Cc1cc(C)n(-c2cc(Nc3cc(F)ccc3F)nc(N)n2)n1 | > 100 µM | 
7 | Cc1cc(N[C@@H](Cc2ccc(F)c(F)c2)C(=O)O)nc(-n2nc(C)cc2C)n1 | > 100 µM | 
8 | Cc1cc(Nc2cc(Cl)cc(C(F)(F)F)c2)nc(-n2nc(C)cc2C)n1 | > 100 µM | 
9 | Cc1cc(Nc2cc(Cl)ccc2F)nc(-c2coc(C)n2)n1 | 13.8 µM | 
10 | Cc1cc(Nc2ccc(Cl)cc2F)nc(-n2nc(C)cc2C)n1 | 1.99 µM | 
11 | Cc1cn(-c2nc(C)cc(Nc3cc(Cl)ccc3F)n2)cn1 | 4.51 µM | 
12 | CO[C@H]1CC[C@@H](Nc2cc(C)nc(-n3nc(C)cc3C)n2)CC1 | 49.7 µM | Emax [2]: 94.6%
13 | Cc1cc(C)n(-c2cc(Nc3cc(F)ccc3Cl)nc(N)n2)n1 | > 100 µM | 
14 | Cc1cc(N[C@@H](Cc2ccc(C#N)cc2)C(=O)O)nc(-n2nc(C)cc2C)n1 | > 100 µM | 
15 | COc1cc2nc(Nc3cc(C)nc(-n4nc(C)cc4C)n3)[nH]c2cc1OC | > 100 µM | 
16 | Cc1cn(-c2nc(C)cc(Nc3ccc(F)c(Cl)c3)n2)cn1 | 38.8 µM | 
17 | Cc1cc(C)n(-c2cc(Nc3ccc(Cl)cc3F)nc(N)n2)n1 | > 100 µM | 
18 | Cc1cc(N[C@H]2CC[C@@H](F)CC2)nc(-n2nc(C)cc2C)n1 | > 100 µM | 
19 | Cc1cc(Nc2cc(F)ccc2Cl)nc(-n2nc(C)cc2C)n1 | 2.97 µM | 

Row | SMILES | EC50 [1] | also measured
20 | Cc1cc(C)n(-c2cc(C)c(Nc3ccc(F)c(Cl)c3)nn2)n1 | 4.32 µM | 
21 | Cc1cc(Nc2cc(Cl)ccc2F)nc(-n2nc(C)cc2C)n1 | 0.64 µM | Emax [3]: 0%; Emax [2]: 90%; Activity [4]: inactive; inhibition (N1E-115): 50%; Emax [5]: 2.02%; EC50 [6]: 0.6 µM
22 | Cc1cc(Nc2ccc(C(F)(F)F)cc2)nc(-n2nc(C)cc2C)n1 | 3.45 µM | 
23 | Cc1cc(C)n(-c2nc(N)cc(Nc3ccc(F)c(Cl)c3)n2)n1 | 6.59 µM | 
24 | Cc1cc(Nc2cc(F)ccc2F)nc(-n2nc(C)cc2C)n1 | 1.89 µM | 
25 | Cc1cc(Nc2ccc(F)c(Cl)c2)nc(-n2nc(C)cc2C)n1 | 0.99 µM | Emax [3]: 0%; Emax [2]: 90%; Activity [4]: inactive; EC50 [7]: 0.19 µM; inhibition (N1E-115): 50%; Emax [5]: 28.3%
26 | Cc1cc(C)n(-c2cc(Nc3cccc(Cl)c3)nc(N)n2)n1 | > 100 µM | 
27 | Cc1cc(N[C@H]2CC[C@@H](O)CC2)nc(-n2nc(C)cc2C)n1 | > 100 µM | 
28 | Cc1cc(NCCc2ccc([N+](=O)[O-])cc2)nc(-n2nc(C)cc2C)n1 | > 100 µM | 
29 | Cc1cc(C)n(-c2cc(Nc3cc(Cl)ccc3F)nc(N)n2)n1 | > 100 µM | 
30 | Cc1cc(Nc2ccc(S)cc2)nc(-n2nc(C)cc2C)n1 | > 100 µM | 
31 | Cc1cc(Nc2ccc(F)c(Cl)c2)nc(-c2coc(C)n2)n1 | 3.59 µM | 
32 | Cc1cc(Nc2ccc([N+](=O)[O-])cc2)nc(-n2nc(C)cc2C)n1 | > 100 µM | 
33 | Cc1cc(Nc2ccc(C(F)(F)F)c(Cl)c2)nc(-n2nc(C)cc2C)n1 | 3.27 µM | 
34 | Cc1cc(C)n(-c2cc(Nc3ccc(C(F)(F)F)c(Cl)c3)nc(N)n2)n1 | > 100 µM | 
35 | Cc1cc(N[C@H]2CC[C@@H](N)CC2)nc(-n2nc(C)cc2C)n1 | > 100 µM | 
36 | Cc1cc(Nc2cccc(F)c2F)nc(-n2nc(C)cc2C)n1 | 5.03 µM | 
37 | Cc1cc(C)n(-c2cc(Nc3ccc(F)c(Cl)c3)nc(N)n2)n1 | > 100 µM | 

— ChEMBL document CHEMBL5038638, “Structure-Activity Relationship Study of Subtype-Selective Positive Modulators of KCa2 Channels” (J Med Chem, 2022)
